High-throughput results as filed in PubChem.
CSC inhib – cancer stem cell inhibition; cancer stem cell-like cells viability, luminescence; inhibition, % at 7.5 µM; 300,000 tested, 1.1% active; in the data active means inhibition above about 75%; tested in HMLE shEcad cells
ANO1 block – inhibitors of mouse TMEM16A calcium-activated chloride channel; Q8BHY3; HEK293 TMEM16A/YFP iodide influx fluorescence, ionomycin; normalized B-score (activity score, 25-100; higher = stronger inhibition) at 10 µM; 310,000 tested, 1.2% active;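 active means ratio plate-corrected score three or more library SD toward inhibition, starting fluorescence score within five deviations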;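 further: score derived from kinetic fluorescence span divided by baseline fluorescence per well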
Target sequence (Q8BHY3 whole entry, looked up): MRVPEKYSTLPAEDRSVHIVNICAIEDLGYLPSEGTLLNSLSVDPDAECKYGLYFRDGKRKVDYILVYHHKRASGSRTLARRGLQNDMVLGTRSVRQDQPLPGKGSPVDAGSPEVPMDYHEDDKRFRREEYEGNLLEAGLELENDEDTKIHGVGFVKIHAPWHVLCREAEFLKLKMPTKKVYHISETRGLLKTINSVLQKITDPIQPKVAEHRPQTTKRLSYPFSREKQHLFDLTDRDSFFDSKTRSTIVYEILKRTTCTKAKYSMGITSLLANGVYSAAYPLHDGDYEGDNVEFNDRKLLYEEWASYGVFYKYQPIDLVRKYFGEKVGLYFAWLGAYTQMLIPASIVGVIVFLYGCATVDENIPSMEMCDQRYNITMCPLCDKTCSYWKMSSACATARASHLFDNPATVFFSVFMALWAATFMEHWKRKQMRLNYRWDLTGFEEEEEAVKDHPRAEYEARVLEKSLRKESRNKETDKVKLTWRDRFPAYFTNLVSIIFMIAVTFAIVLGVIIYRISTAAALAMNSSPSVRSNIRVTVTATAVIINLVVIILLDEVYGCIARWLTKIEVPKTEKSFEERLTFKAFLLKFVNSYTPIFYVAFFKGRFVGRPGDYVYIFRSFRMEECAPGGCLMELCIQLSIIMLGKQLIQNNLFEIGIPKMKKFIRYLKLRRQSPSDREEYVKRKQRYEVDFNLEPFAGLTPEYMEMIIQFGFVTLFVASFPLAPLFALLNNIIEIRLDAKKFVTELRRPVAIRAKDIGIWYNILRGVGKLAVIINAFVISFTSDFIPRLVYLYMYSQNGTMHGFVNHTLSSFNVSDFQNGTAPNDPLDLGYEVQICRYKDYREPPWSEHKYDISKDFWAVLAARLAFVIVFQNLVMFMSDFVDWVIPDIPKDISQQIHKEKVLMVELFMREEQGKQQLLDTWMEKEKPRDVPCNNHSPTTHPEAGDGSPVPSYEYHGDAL
Beta cell apopt – beta cell apoptosis inhibition. 300,000 tested, 0.8% active. protection from apoptosis, % (concentration not given with the values). INS-1E cytokine-induced death, ATP luminescence, 48 h; percent of positive-control rescue, neutral wells zero. AID 435005;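 active means Every replicate reaches about 75%, or at least half do and their mean reaches it too, limit read from the data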;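 further: higher means more ATP so stronger rescue from cytokine killing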
ANO1 activ – mouse TMEM16A channel activation, primary screen | AID 623877 | Q8BHY3 | B-score at 10 µM | HEK293 TMEM16A/YFP-H148Q/I152L, iodide quench fluorescence; active compounds read low | 340,000 tested, 0.3% active;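 active means fluorescence-ratio B-score plate-corrected deviation score at least 3 library SD below zero, with starting fluorescence score within 5 deviations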;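 further: channel opened by trigger with iodide after compound preincubation; score built on the fluorescence ratio of max minus min over baseline; more negative score means more quench and so TMEM16A activation or potentiation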
MC4R barr agon – human MC4R agonism via beta-arrestin. U2OS MC4R beta-arrestin complementation, luminescence; percent of melanotan II response, DMSO zero. activation, % at 8.9 µM. 360,000 tested, 0.98% active. AID 540308;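 active means activation above a per-plate cutoff, the mean activation of sample wells on that plate plus 3 SD, cut at about 8% in these data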
MC4R antag cAMP – human MC4R antagonism in cAMP assay; P32245; MC4R-expressing cells, MTII-stimulated cAMP, LANCE TR-FRET; inhibition, % at 6.5 µM; 360,000 tested, 0.48% active; AID 540295;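 active means inhibition above its plate's cutoff, the mean of tested wells on that plate plus 3 SD, cut at about 29% in these data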
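Material – human MC4R-expressing U2OS cells · Repeats – no replicates · Detection – TR-FRET with Eu-cAMP and labeled anti-cAMP, 671 nm · Times – compound 30 min, challenge 1 h, detection 1 h · Compound – single nominal compound dose of 6.5 µM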
TMEM16A reconf – re-confirmation of mouse TMEM16A chloride channel inhibitors | shares compounds with ANO1 block | HEK293 TMEM16A/YFP-H148Q, iodide quench fluorescence; ionomycin added to raise cell calcium | inhibition, % at 10 µM | 2,300 tested, 39% active | AID 652189;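 active means mean duplicate percent inhibition, scaled so buffer wells are 0 and the reference blocker 100, over three buffer SD above buffer mean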
HEK293 Ca mobil – counter-screen for TMEM16A inhibitors: effect on calcium mobilization | 2,300 tested, 2% active | calcium response (% of ionomycin), % at 10 µM | AID 652231 | TMEM16A/YFP HEK293, Fluo4 calcium mobilization | shares compounds with ANO1 block;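 active means duplicate-averaged calcium signal over 20% of the ionomycin maximum, relative to buffer baseline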;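 further: each well's signal is peak minus trough fluorescence divided by its pre-addition baseline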
Parental YFP cnt – counter-screen for TMEM16A inhibitors: effect in parental YFP-HEK293 cells | shares compounds with ANO1 block | YFP ratio F(max-min)/F0 at 10 µM | AID 652233 | 2,300 tested, under 10 active | iodide YFP quench, ionomycin;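 active means yellow fluorescent protein signal ratio exceeding the buffer control mean by over 5 SD of those controls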;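 further: ratio is mean of duplicate wells from kinetic YFP trace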
ClC-1 rat inh – rat ClC-1 inhibition, TMEM16A specificity screen | shares compounds with ANO1 block | CHO ClC-1-YFP, iodide influx fluorescence quench; iodide control reads 0, buffer control 100 | ratio percent, % at 10 µM | 2,300 tested, under 10 active | AID 652236;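 active means duplicate-mean ratio percent above the mean of iodide-only control wells, which defines zero, plus 5 of their SD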;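 further: higher percent means stronger block of ClC-1 iodide influx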
A number is an active result; 0 = inactive; - = not tested or not shown. In the library only some 3.8% were active in any assay of this set; here they are far more common.

SMILES	CSC inhib	ANO1 block	Beta cell apopt	ANO1 activ	MC4R barr agon	MC4R antag cAMP	TMEM16A reconf	HEK293 Ca mobil	Parental YFP cnt	ClC-1 rat inh
CCCCOc1ccc(Cl)cc1CSc1nnc(CC)n1N	0	25	0	0	0	0	0	0	0	0
O=C(c1cc2ccccc2oc1=O)N1CCN(CCc2ccccc2)CC1	0	25	0	0	0	0	0	0	0	0
COC(=O)CCCCCN1C(=O)NC(C2CC2)C(C(=O)OCc2ccccc2)=C1C (centres undefined)	0	25	0	0	0	0	0	0	0	0
COc1cc(/C=C2\SC(=S)N(CC(=O)O)C2=O)ccc1OC(=O)c1ccco1	0	0	0	-5.5	0	0	0	0	0	0
COc1cc(C(=O)OCc2cccc(OC)c2OC)ccc1OCC(=O)N1CCOCC1	0	-	0	0	0	0	-	-	-	-
COc1cc(OC)cc(-c2c(-c3ccc(C(C)=O)cc3)c3cc(-c4cccc5[nH]ccc45)ccc3n2C)c1	-	-	0	0	0	0	-	-	-	-
O=C1N(Cc2ccccc2)CC2(Br)COCOC12O (centres undefined)	-	-	-	0	0	0	-	-	-	-
CCOC(=O)c1ccc(Oc2cn[nH]c2-c2ccc(O)cc2O)cc1	0	25	0	0	0	0	43%	0	0	0
CN(C)S(=O)(=O)c1cc(NC(=O)COC(=O)C2COc3ccccc3O2)ccc1Cl (centres undefined)	0	0	0	0	0	0	-	-	-	-
COc1ccc(/C=N/NC(=O)c2cccc3ccccc23)c(OC)c1OC	0	0	-	0	0	0	-	-	-	-
CCc1ccc(NC(=O)CSc2nc3ccccc3c(=O)n2CCCN2CCC(C)CC2)cc1	0	0	0	0	0	0	-	-	-	-
O=C(NNC(=O)c1cccc2ccccc12)c1ccc2c(c1)OCO2	0	0	0	0	0	0	-	-	-	-
CCN(CC)S(=O)(=O)c1ccc(NC(=O)Nc2cccc(C(F)(F)F)c2)cc1	83	100	98	0	0	0	44%	0	0	0
COC(=O)c1cccc(NC(=S)Nc2cccc(Cl)c2C)c1	-	0	0	0	0	0	-	-	-	-
CC1CC(C)CN(c2nc(N(C)c3ccccc3)nc(N)c2[N+](=O)[O-])C1 (centres undefined)	0	25	0	0	0	0	0	0	0	0
Cc1c(CC(=O)N2CCC(O)CC2)c(=O)oc2cc3c(cc12)CCC1(CCCCC1)O3	-	-	-	-	0	0	-	-	-	-
Cc1c(-c2ccccc2)c(-c2ccc(OCCN(C)C)cc2)n2ccccc12	-	-	-	0	0	0	-	-	-	-
CN1CCN(C2CCCCCC2)CC1	0	25	0	0	0	0	0	0	0	0
Cc1cc(C)c(S(=O)(=O)N2CCN(S(=O)(=O)N3CCOCC3)CC2)c(C)c1	0	0	0	0	0	0	-	-	-	-
CCOc1ccc(/C=N/NC(=O)c2nnn(-c3nonc3N)c2CN2CCC(C)CC2)cc1	0	0	0	0	0	0	-	-	-	-
CC(=O)c1ccccc1OCC(O)CN1CCN(CCN2C(=O)c3cccc4cccc(c34)C2=O)CC1 (centres undefined)	0	0	0	0	0	0	-	-	-	-
COc1ccc(OC)c(S(=O)(=O)NC2CC(=O)N(c3ccc(C)c(C)c3)C2)c1 (centres undefined)	0	0	-	0	0	0	-	-	-	-
CCS(=O)(=O)NCCc1cc2c(OC)ccc(OC)c2[nH]c1=O	0	0	0	0	0	0	-	-	-	-
CCCCN(C=O)c1c(CC)nc2ccc(C(=O)NCc3ccc4c(c3)OCO4)cn12	-	-	-	-	0	0	-	-	-	-
CN(CC(=O)Nc1cccc(F)c1)CC(=O)Nc1cc(S(=O)(=O)N2CCOCC2)ccc1Cl	-	-	0	0	0	0	-	-	-	-
SMILES	CSC inhib	ANO1 block	Beta cell apopt	ANO1 activ	MC4R barr agon	MC4R antag cAMP	TMEM16A reconf	HEK293 Ca mobil	Parental YFP cnt	ClC-1 rat inh
CC(Sc1ccc(S(=O)(=O)N(C)C)cn1)C(=O)NC1CCCC1 (centres undefined)	0	-	0	0	0	0	-	-	-	-
CCN(CC)CCCNC(=O)c1cc2nc(-c3ccccc3)cc(C(F)(F)F)n2n1	0	100	0	0	0	0	0	0	0	0
CN(Cc1ccccc1)C(=O)NC1CCCCC1	0	0	0	0	0	0	-	-	-	-
CCNc1nc(NCC)n2c(SCC(=O)Nc3ccc(C)cc3Br)nnc2n1	0	-	0	0	0	0	-	-	-	-
CCOc1ccc(OCCC(=O)N(CCOC)c2c(N)n(Cc3ccccc3)c(=O)[nH]c2=O)cc1	-	-	-	0	0	0	-	-	-	-
O=C(c1cccs1)N1CCN(C(=O)C2CCCO2)CC1 (centres undefined)	0	100	0	0	0	0	0	0	0	0
O=C(Nc1ccc(S(=O)(=O)N2CCCC2)cc1)c1ccc(CN2CCOCC2)cc1	0	100	0	0	0	0	46.5%	0	0	0
COc1cc(NC(=O)CNC(=O)Cn2ccc3ccccc3c2=O)cc(OC)c1OC	0	0	0	0	0	0	-	-	-	-
O=C(COC(=O)CC1CCCC1)Nc1ccc(Cl)cc1	-	-	-	0	0	0	-	-	-	-
Cc1csc(NC(=O)CSc2nc3ccccc3s2)n1	0	0	0	0	0	0	-	-	-	-
C=CCOc1ccc(/C=C2\SC(=S)N(NS(=O)(=O)c3ccccc3)C2=O)cc1	0	100	0	0	0	0	88%	0	0	0
CC(SC1CCCC1)C(=O)Nc1ccnn1C(C)C (centres undefined)	0	0	0	0	0	0	0	0	0	0
CC(C(=O)NC1CCCc2ccccc21)N1CCN(c2ccc(F)cc2)CC1 (centres undefined)	0	0	0	0	0	0	-	-	-	-
COc1ccc(C(c2c[nH]c3ccccc23)c2c[nH]c3ccccc23)cc1O	119.3	100	0	0	0	0	31.5%	0	0	0
CC(C)(C)OC(=O)C[C@H]1C/C=C\C[C@H](CC(=O)N(CCO)Cc2ccccc2)C(=O)NCCOC1=O	0	-	0	0	0	0	-	-	-	-
Cc1cccnc1Nc1nc(-c2ccc(O)cc2O)cs1	0	0	0	0	0	0	-	-	-	-
O=C(CCCCCn1c(=O)[nH]c2ccsc2c1=O)NCc1ccc2c(c1)OCO2	0	25	-	0	0	0	0	0	0	0
CN(C)S(=O)(=O)c1ccc(Cl)c(NC(=O)COC(=O)/C=C/c2ccc3ccccc3n2)c1	0	-	0	0	0	0	-	-	-	-
Cc1ccc([C@H]2C[C@H](n3cc(C4CC4)nn3)[C@@H](O)CN2C(=O)c2cccs2)cc1	-	-	-	-	0	0	-	-	-	-
